Measurements reported in PubChem BioAssay AID493082 (Broad Institute, 2011).
Results filed as inconclusive are left out. Calls of active or inactive are those of the source.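 The calls were made as follows: active = compounds whose fitted half-maximal growth inhibition concentration is at most ten times the top valid dose; inconclusive = flat curve with 30 to 70% inhibition, or poor fit; inactive = the rest.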

test system: not listed separately; assay: antifungal activity on resistant C. albicans strain – Alamar Blue, 48 h, dry powder, dose response (AID 493082); conditions: C. albicans CaCi-8 + fluconazole, Alamar Blue growth, 48 h; at 26 µM (top of the series)
How it was run: (§1)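 Assay system – C. albicans CaCi-8, fluconazole-resistant clinical isolate · Medium – RPMI 1640 defined medium, MOPS, glucose, uridine · Also added – fluconazole 8 µg/mL · Schedule – 48 h static 37 °C compound exposure, 2 h Alamar Blue · Signal – Alamar Blue fluorescence, excitation 544 nm, emission 590 nm · Read-out – fungal growth or viability, lower signal indicating inhibition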

SMILES | activity change, negative = inhibition
CCN(CC)C(=O)Cn1c2ccc(F)cc2c2nc3n(c(=O)c21)CCS3 | 24.6% (inactive)
COC(=O)Cn1nc(-c2ccccc2)c2cccc(C(F)(F)F)c21 | -12% (inactive)
CCCCn1nc(-c2ccccc2)c2ccccc21 | 19.1% (inactive)
COC(=O)C(C)(C)n1nc(-c2ccccc2)c2ccccc21 | -6.76% (inactive)
O=C(Cn1nc(-c2ccccc2)c2ccccc21)OC1CCC1 | -21.3% (inactive)
COC(=O)Cn1nc(-c2ccccc2)c2ccc(C(F)(F)F)cc21 | -34.9% (inactive)
O=C(O)Cn1nc(-c2ccccc2)c2ccccc21 | -8.51% (inactive)
O=C(Cn1c2ccccc2c2ccncc21)N1CCCCC1 | -24.1% (inactive)
O=C(Cn1c2ccc(F)cc2c2nc3n(c(=O)c21)CCS3)N1CCCCC1 | 12.2% (inactive)
O=C1OCCC1n1nc(-c2ccccc2)c2ccccc21 (centres undefined) | -19.7% (inactive)
O=C(Cn1c2ccc(F)cc2c2nc3n(c(=O)c21)CCS3)N1CCCCCC1 | 3.17% (inactive)

test system: C. albicans CaCi-8 + fluconazole, Alamar Blue growth, 48 h; assay: as above; conditions: not given
How it was run: as §1

SMILES | AC50 [µM]
CCN(CC)C(=O)Cn1c2ccccc2c2nc3n(c(=O)c21)CCS3 | 10
O=C(Cn1c2ccccc2c2nc3n(c(=O)c21)CCS3)N1CCCC1 | 3.83
CC1CCN(C(=O)Cn2c3ccccc3c3nc4n(c(=O)c32)CCS4)CC1 | 2.06
COC(=O)Cn1nc(-c2ccccc2C)c2ccccc21 | 8.07
COC(=O)Cn1nc(-c2cccc(F)c2)c2ccccc21 | 14
COC(=O)Cn1nc(-c2ccccc2)c2ccccc21 | 2.33
COC(=O)Cn1nc(-c2ccc(F)cc2)c2ccccc21 | 16.1
O=C(Cn1c2ccc(F)cc2c2nc3n(c(=O)c21)CCS3)N1CCCC1 | 0.907
COC(=O)Cn1c(-c2ccccc2)nc2ccccc21 | 16.7
COC(=O)Cn1nc(I)c2ccccc21 | 18.8
O=C(Cn1c2ccccc2c2nc3n(c(=O)c21)CCS3)N1CCOCC1 | 7.67
O=C(Cn1c2ccccc2c2nc3n(c(=O)c21)CCS3)N1CCCCC1 | 4.91
COC(=O)Cn1nc(-c2ccc(C#N)cc2)c2ccccc21 | 20
